Reference: publication PMC4805780 (International Journal for Parasitology: Drugs and Drug …, 2016)
“Also recorded” adds a separate entry of the source. Read-outs that look alike come from different tables or passages of the source.

Columns and labels:
[1] = system: adult H. contortus female worms; test: Anthelmintic effect on motility of adult female worms in culture; design: species or system Haemonchus contortus; conditions: for anthelmintic effect against adult worms: all concentrations up to a maximum of 80 μM
Method in brief: (§1)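 Adult females freshly taken from goat abomasum, or L3 larvae Baermann-extracted from 10-day, 21 °C faecal cultures; both PCR-confirmed as H. contortus. 100 worms per dish, in triplicate, in 20 ml RPMI-1640 with 2% glucose and antibiotics, pH 6.8. Rising test-compound concentrations, with DMSO and untreated controls; 37 °C, 5% CO2, 36 h. Worms light-stimulated 5 min at 37 °C. 50 scored per dish as very motile, sluggish or immotile. IC50 from % non-motile by nonlinear regression.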

P. falciparum = conditions: ref Bobenchik et al., 2013; cited from earlier work
[2] = system: H. contortus third-stage (L3) larvae; test: Anthelmintic effect on motility of third-stage larvae in culture; design: species or system Haemonchus contortus; conditions: for anthelmintic effect against larvae: data not shown
Method in brief: as §1

HcPMT1 = target: T1, HcPMT1 (Haemonchus contortus, UniProt A0A2Z1FIB9); test: Methyltransferase HT activity kit assay, HcPMT1 as sole enzyme; type: biochemical
T1 sequence (A0A2Z1FIB9 1-349): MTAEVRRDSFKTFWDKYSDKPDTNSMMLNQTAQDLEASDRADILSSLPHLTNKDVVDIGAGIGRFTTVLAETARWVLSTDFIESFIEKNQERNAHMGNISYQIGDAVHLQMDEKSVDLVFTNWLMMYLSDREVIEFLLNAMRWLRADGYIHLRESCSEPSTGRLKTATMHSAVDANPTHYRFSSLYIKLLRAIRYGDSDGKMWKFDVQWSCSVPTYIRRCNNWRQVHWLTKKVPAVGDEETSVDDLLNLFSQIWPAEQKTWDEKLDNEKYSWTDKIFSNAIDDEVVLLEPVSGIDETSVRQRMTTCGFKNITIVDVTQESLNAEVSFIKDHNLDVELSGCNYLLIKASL

P. falciparum PMT = conditions: previous studies ref Bobenchik et al., 2013; cited from earlier work
[3] = target: T2, HcPMT1 + HcPMT2 combination (Haemonchus contortus, UniProt A0A2Z1FIB9+U5HK48); test: Methyltransferase HT activity kit assay, HcPMT1 + HcPMT2 combination; type: biochemical; conditions: for IC50: read-out: HcPMT1 + HcPMT2 Activity inhibition IC50, 11 μg/ml each enzyme, 95 μM SAM, 160 μM phosphoethanolamine
T2 sequence (A0A2Z1FIB9 1-349): T1 sequence (A0A2Z1FIB9 1-349)
T2 sequence (U5HK48 3-433): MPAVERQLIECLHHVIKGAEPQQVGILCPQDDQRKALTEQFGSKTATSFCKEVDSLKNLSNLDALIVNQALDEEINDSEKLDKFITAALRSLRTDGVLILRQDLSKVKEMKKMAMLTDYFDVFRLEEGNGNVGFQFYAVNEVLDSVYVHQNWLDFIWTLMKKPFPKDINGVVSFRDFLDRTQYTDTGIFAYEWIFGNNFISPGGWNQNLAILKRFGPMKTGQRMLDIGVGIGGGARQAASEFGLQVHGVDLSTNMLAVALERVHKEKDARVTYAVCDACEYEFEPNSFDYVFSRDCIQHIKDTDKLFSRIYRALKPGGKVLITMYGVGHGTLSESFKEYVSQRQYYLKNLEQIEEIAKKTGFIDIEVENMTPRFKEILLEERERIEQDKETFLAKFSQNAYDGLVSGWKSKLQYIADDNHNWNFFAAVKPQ
Method in brief: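 His-tagged recombinant HcPMT1 and HcPMT2 from E. coli BL21-CodonPlus-DE3-RIL, Ni-affinity purified, dialysed in 5 mM Hepes-KOH pH 7.8 with 0.5 mM DTT. Fluorescent SAM-dependent methyltransferase kit, 11 µg/ml each enzyme, 95 µM SAM, 160 µM phosphoethanolamine. Rising test compound from DMSO stock; DMSO-only reactions as uninhibited. Triplicate, 24 °C, 45 min shaking, then kit positive-control mix 10 min. Isopropanol stop; fluorescence 380ex/520em. % inhibition against uninhibited mean RFU; IC50 by nonlinear regression.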

MonoMac6 cells = test: WST-1 cytotoxicity assay in mammalian cells; type: cell-based, human; conditions: read-out: cytotoxic IC50; mammalian monocytic cells, 48 h
Method in brief: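 MonoMac6 cells seeded at 10⁴/well in phenol-red-free RPMI-1640 with 10% FCS, 2.05 mM L-glutamine, nonessential amino acids, OPI supplement and 1% penicillin-streptomycin. Test compound at rising concentrations in triplicate, with DMSO-only controls; 48 h, 37 °C, 5% CO2. WST-1 added, 1 h at 37 °C. Supernatant transferred and formazan read as absorbance at 420 nm.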

[4] = all concentrations up to a maximum of 80 μM

Molecule: S=C(CSc1ccccc1)Nc1cccc2ccccc12 [NSC-158011, N-naphthalen-1-yl-2-phenylsulfanylethanethioamid]
- anthelmintic effect against adult worms ([1]; data not shown): did not show any anthelmintic effect
- antiparasitic activity against P. falciparum (P. falciparum): significant antiparasitic activity
- anthelmintic effect against larvae [2, 4]: did not show any anthelmintic effect
- inhibitory effect against the activity of HcPMT1 as the sole enzyme (HcPMT1): did not have any significant inhibitory effect; also recorded: had no inhibitory effect
- inhibitory effect against catalytic activity of P. falciparum PMT (P. falciparum PMT): significant inhibitory effect
- inhibition at 15 µM ([3]; read-out: maximum inhibition of combined activity of HcPMT1 and HcPMT2): 12%

Molecule: CC(=NNC(=[Se])N1CC2CCC(CC2)C1)c1ccccn1 [NSC-323241, 3-Azabicyclo[3.2.2]nonane-3-carboselenoic acid, [1-(2-pyridinyl)ethylidene]hydrazide]
- anthelmintic effect against adult worms ([1]; data not shown): did not show any anthelmintic effect
- antiparasitic activity against P. falciparum (P. falciparum): significant antiparasitic activity
- anthelmintic effect against larvae [2, 4]: did not show any anthelmintic effect
- inhibitory effect against the activity of HcPMT1 as the sole enzyme (HcPMT1): did not have any significant inhibitory effect; also recorded: had no inhibitory effect
- inhibitory effect against catalytic activity of P. falciparum PMT (P. falciparum PMT): significant inhibitory effect
- inhibition at 12 µM ([3]; read-out: maximum inhibition rate of combined activity of HcPMT1 and HcPMT2): 21%

Molecule: O=C1C=C(NCCc2cc(Br)c(O)c(Br)c2)C(=O)c2ncccc21 [NSC-668394, 5,8-Quinolinedione, 7-[[2-(3,5-dibromo-4-hydroxyphenyl)ethyl]amino]-]
- anthelmintic effect against adult H. contortus ([1]; up to 60 μM, data not shown): did not show any anthelmintic activity
- anthelmintic effect against larvae ([2]; up to 60 μM): did not show any anthelmintic activity
- IC50 (HcPMT1): 5.9 ± 0.9 µM
- concentration with highest inhibitory effect on HcPMT1 and HcPMT2 activity [3]: 5 µM
- IC50 [3]: 2.8 ± 0.6 µM

Molecule: Hydrazinecarbothioamide, N,N-dipropyl- 2-(2-pyridinemethylene)-, (N,N,S)-copper(II) chloride complex, (SP-4-3)- [NSC-641296]
- cytotoxic IC50 relative to anthelmintic IC50 against adult worms ([1]; MonoMac6 IC50 vs adult worm IC50): 4 fold
- percentage of immotile worms relative to motile worms ([1]; at 8 μM and above, adult worms, 36 h): at least 2 fold
- change in number of motile adult worms ([1]; at 8 μM, 36 h): decrease by half
- concentration from which significant decrease in very motile larvae was observed ([2]; 36 h, P < 0.05): 4 µM
- cytotoxic IC50 relative to anthelmintic IC50 against larvae ([2]; MonoMac6 IC50 vs larvae IC50): 2 fold
- percentage of sluggishly motile larvae relative to very motile ([2]; above 4 μM, 36 h): at least 2.7 fold
- percentage of immotile worms relative to very motile worms ([2]; at 22 μM, larvae, 36 h): 4 fold
- percentage of sluggishly motile worms relative to very motile ([2]; from 14 μM and above, larvae, 36 h): at least 3 fold
- IC50 (HcPMT1; read-out: HcPMT1 Activity inhibition IC50, HcPMT1 alone, 95 μM SAM, 160 μM phosphoethanolamine): 8.3 ± 1.1 µM
- concentration with highest inhibitory effect on HcPMT1 and HcPMT2 activity [3]: 8 µM
- IC50 [3]: 5.1 ± 1.8 µM
- IC50 (MonoMac6 cells): 29 ± 2.1 µM
